Screens (PubChem)
ANO1 block: mouse TMEM16A channel inhibition, primary screen; Q8BHY3; HEK293 TMEM16A/YFP iodide influx fluorescence, ionomycin; normalized B-score (activity score, 25-100; higher = stronger inhibition) at 10 µM; 310,000 tested, 1.2% active; AID 588511;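 active means ratio plate-corrected score three or more library SD toward inhibition, starting fluorescence score within five deviations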;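 further: score derived from kinetic fluorescence span divided by baseline fluorescence per well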
Target sequence (Q8BHY3 whole entry, looked up): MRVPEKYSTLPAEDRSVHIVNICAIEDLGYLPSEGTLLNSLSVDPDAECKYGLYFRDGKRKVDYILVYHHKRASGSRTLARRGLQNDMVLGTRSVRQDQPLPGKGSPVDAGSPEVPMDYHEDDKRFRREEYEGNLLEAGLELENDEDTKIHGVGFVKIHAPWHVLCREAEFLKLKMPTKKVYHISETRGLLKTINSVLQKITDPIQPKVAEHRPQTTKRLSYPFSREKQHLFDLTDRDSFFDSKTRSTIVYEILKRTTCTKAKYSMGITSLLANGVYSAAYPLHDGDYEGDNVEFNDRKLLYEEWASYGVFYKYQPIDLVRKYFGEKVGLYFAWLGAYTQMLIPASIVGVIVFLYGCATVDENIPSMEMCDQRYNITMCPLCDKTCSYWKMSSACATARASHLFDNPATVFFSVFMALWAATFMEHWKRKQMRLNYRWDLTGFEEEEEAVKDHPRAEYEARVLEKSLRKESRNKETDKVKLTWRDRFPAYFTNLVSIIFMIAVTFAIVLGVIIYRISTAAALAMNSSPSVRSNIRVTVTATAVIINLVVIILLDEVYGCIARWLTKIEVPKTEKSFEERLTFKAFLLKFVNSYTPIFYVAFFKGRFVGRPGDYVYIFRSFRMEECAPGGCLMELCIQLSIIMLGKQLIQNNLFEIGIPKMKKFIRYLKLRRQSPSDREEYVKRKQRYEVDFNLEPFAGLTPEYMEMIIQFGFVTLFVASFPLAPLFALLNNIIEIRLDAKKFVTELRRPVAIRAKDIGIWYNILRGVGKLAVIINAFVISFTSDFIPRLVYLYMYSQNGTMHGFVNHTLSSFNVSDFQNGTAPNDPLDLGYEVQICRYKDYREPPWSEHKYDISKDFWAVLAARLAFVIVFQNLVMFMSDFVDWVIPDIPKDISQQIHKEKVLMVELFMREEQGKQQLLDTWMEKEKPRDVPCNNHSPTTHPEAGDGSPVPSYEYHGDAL
TAAR1 ag: human TAAR1 agonism; Q96RJ0; CHO RD-HGA16 TAAR1, Fluo-8 calcium fluorescence; vehicle wells 0%, saturating PEA agonist 100%; activation, % at 3 µM; 360,000 tested, 0.99% active;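 active means activation above the mean activation of all test compounds in the run plus 3 SD, cut at about 38% in these data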
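Assay system – CHO-derived RD-HGA16 cells with stable Gα16 and human TAAR1 · Compound dosing – one-point dosing at 3 µM (nominal) · Incubation – 17-24 h seeding, 75 min 37 °C dye, 30 min RT · Measured by – kinetic Fluo-8 calcium fluorescence · Control set – DMSO vehicle as 0%, PEA at EC100 as 100% · Repeats – single well for each compound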
CRFR2-BP antag: antagonists of CRF-binding protein/CRF-R2 receptor complex | AID 588475 | 350,000 tested, 0.59% active | inhibition, % at 11.8 µM | HEK293 CRF-R2/CRF-BP, CRF-induced calcium fluorescence;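 active means inhibition of the ligand-induced calcium signal above about 50% at the single tested concentration, limit read from the data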
CRFBP-R2 agonist: agonists of human CRF-binding protein/CRF-R2 receptor complex; activation, % at 13.2 µM; HEK293 CRF-R2/CRF-BP, calcium dye fluorescence (FLIPR); percent of saturating CRF peptide response; 350,000 tested, 0.46% active; AID 588473;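 active means activation of at least 50%, plus an integration ratio under a set limit after plate pattern correction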;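 further: plate controls were neutral control wells without compound for no effect and CRF at EC100 for full effect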
TMEM16A act: activators or potentiators of mouse TMEM16A chloride channel | B-score at 10 µM | 340,000 tested, 0.3% active | HEK293 TMEM16A/YFP-H148Q/I152L, iodide quench fluorescence; active compounds read low | AID 623877;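 active means fluorescence-ratio B-score plate-corrected deviation score at least 3 library SD below zero, with starting fluorescence score within 5 deviations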;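 further: channel opened by trigger with iodide after compound preincubation; score built on the fluorescence ratio of max minus min over baseline; more negative score means more quench and so TMEM16A activation or potentiation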
TAAR1 antag: human TAAR1 antagonism; CHO RD-HGA16 TAAR1, Fluo-8 calcium fluorescence, antagonist; inhibition, % at 3 µM; 360,000 tested, 1.5% active; AID 624466;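 active means inhibition above a per-plate cutoff, the mean inhibition of test compounds on that plate plus 3 SD, cut at about 49% in these data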;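 further: 0% = DMSO plus EC80 beta-PEA response and 100% = DMSO alone without agonist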
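Test system: hTAAR1-expressing CHO RD-HGA16 cells, Gα16-coupled; Probe or stimulus: EC80 β-phenethylamine stimulus; Compound dosing: single nominal final test compound concentration of 3 µM; Timing: 140 s kinetic read after compound, 140 s after agonist; Signal: Fluo-8 calcium-sensitive fluorescence; Measure: % inhibition of agonist calcium response; Controls: DMSO and EC80 PEA controls.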
An asterisk follows results filed as active; i = inactive; . = not tested or not shown. An excerpt weighted towards active compounds, which were near 3.9% of everything screened.

SMILES	ANO1 block	TAAR1 ag	CRFR2-BP antag	CRFBP-R2 agonist	TMEM16A act	TAAR1 antag
CS(=O)(=O)c1ccc(C(=O)OCC(=O)Nc2cccc(S(=O)(=O)N3CCCC3)c2)cc1	i	1	-10	-1	i	-10
COc1ccc(NC(=O)CSc2nnc(-c3ccco3)n2N)cc1Cl	i	33	-2	0	i	-23
O=C(NC(=S)Nc1ccccc1N1CCCCC1)c1ccco1	i	8	-35	2	i	-15
O=C(Nc1cccnc1)c1ccc(COc2ccccc2Br)o1	i	4	-6	1	i	18
Cc1c(N2C(=O)C3C4C=CC(C5CC45)C3C2=O)c(=O)n(-c2ccccc2)n1C (configuration not stated)	i	3	115*	-1	i	-20
NNC(=O)c1cc2c(N3CCC(Cc4ccccc4)CC3)ncnc2s1	100*	11	-39	-5	i	32
Clc1nssc1=Nc1ccc(Br)cc1	.	42*	29	107*	i	32
O=C(O)c1ccc(-c2ccc(-c3ccccc3)cc2)s1	i	.	.	.	i	.
CCCN(Cc1ccc(C)cc1)C(=O)c1ccc(CNS(=O)(=O)c2ccc(C(C)=O)cc2)cc1	.	6	5	2	i	30
O=C(NCc1ccc(OC(F)(F)F)cc1)c1cccc2c1C(=O)c1ccc(N3CCCC3)cc1S2(=O)=O	.	2	-49	102*	i	3
Cc1ccccc1N/N=C/c1sc(=O)n(Cc2cccc(C(=O)O)c2)c1Cl	25*	2	29	-3	i	41
O=c1nccc(N/N=C/c2ccccc2O)[nH]1	i	38*	-15	0	i	-9
COc1cc2c(cc1OC)[C@@H](NC(=O)C(C)C)[C@H](OCc1ccccc1)C2	.	1	28	0	.	-2
O=C(CCC(=O)N1CCOc2ccc(Cl)cc21)NCc1ccccc1	i	-2	-85	243*	i	-23
CNC(=O)c1[nH]cnc1C(=O)N[C@@H](CCCCNC(=O)OC(C)(C)C)C(=O)OC(C)(C)C	i	8	-1	-1	i	16
COc1ccccc1C(=O)NCCC(=O)Nc1ccc(OC(F)(F)F)cc1	i	-3	-1	-2	i	-12
O=C(NNC(=O)c1cc(-c2ccco2)nc2ccccc12)c1ccccc1	i	10	-3	-3	i	50*
COc1ccc(Oc2nc(-c3ccccc3)ncc2C(=O)O)cc1	i	3	-23	0	i	-16
CCCCn1nc(C(=O)N(C)C2CCCCC2)c2ccccc2c1=O	.	3	6	-1	-30*	-26
O=C(Nc1ccccc1C(=O)N1CCOCC1)c1ccncc1	i	0	102*	-5	i	-2
CCOC(=O)c1cnc2ccc(OCC)cc2c1NCc1ccccc1OC	100*	3	-18	2	i	-7
Cc1nc2nc(C(F)(F)F)[nH]c2nc1C	.	0	7	-2	.	-13
Cc1ccc(O)c(C(=O)c2cc(C#N)c(=O)n(Cc3ccccc3)c2)c1	i	5	41	9	i	-1
O=C(Nc1cccc2ccccc12)N1CCN(c2ccccc2)CC1	i	15	-5	-2	i	11
CC(=O)c1sc(Nc2nc3ccc(F)cc3s2)nc1C	25*	3	-30	-1	i	18
O=C(/C=C/c1ccc(O)c(O)c1)c1ccccc1O	100*	14	2	4	i	0
Cc1ccc(NC(=O)CN(C)CC(=O)Nc2ccc(N3CCOCC3)cc2)c([N+](=O)[O-])c1	i	4	3	0	i	-10
